In the library only some 4% were active in any assay of this set; here they are far more common.
Cardio protect: myocardial damage modulation in H9c2 cells. H9c2 cardiomyocytes, H2O2 injury protection, ATPLite, 2 h. protection from H2O2 cell death, % at 20 µM. 0.63% of 360,000 active. AID 588492;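 active means compounds giving at least 50% protection of heart cells from peroxide-induced death in the single-dose screen, raw or plate-pattern-corrected value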
Arr AP2 block: blocks beta-arrestin peptide binding to AP2 adaptin | FITC-arrestin peptide / GST-AP2 beads, flow cytometry; AP2 beta2 appendage carries R879A mutation | inhibition, % at 10 µM | 0.31% of 340,000 active | AID 504490;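 active means inhibition above a set limit, near 3 SD of compounds lacking own fluorescence, cut at about 54% in these data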
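Test system: GST-tagged AP2 beta2-adaptin appendage (R879A) on 4 µm glutathione beads; also added: fluorescein-tagged arrestin peptide at 50 nM final; timing: 12 min plus 1 h, RT; signal: flow cytometry, FL1 (488/535 nm); read-out: percent drop in bead-associated FITC signal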
SENP1 FRET inh: SENP1 (human) catalytic domain inhibition; AID 624204; inhibition, % at 10 µM; Q9P0U3; 0.21% of 360,000 active; recombinant SENP1 catalytic domain, CyPet-SUMO1-YPet FRET cleavage;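 active means inhibition at least 30% at 10 µM, raw YFP signal under a set limit, fluorescence ratio 0.5 to 1.5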
Target sequence (Q9P0U3 419-644 limits assumed): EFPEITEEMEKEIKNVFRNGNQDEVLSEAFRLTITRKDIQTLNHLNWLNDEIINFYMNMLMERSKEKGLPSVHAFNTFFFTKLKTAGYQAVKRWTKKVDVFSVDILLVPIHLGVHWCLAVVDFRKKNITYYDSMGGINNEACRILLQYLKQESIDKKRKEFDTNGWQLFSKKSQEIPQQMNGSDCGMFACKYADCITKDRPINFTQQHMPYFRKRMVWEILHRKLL
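System: Recombinant human SENP1 catalytic domain, His6-tagged | Incubation: Enzyme reaction for 50 min at room temperature, dark | Medium: Tris pH 8 with BME, BSA, NP40 and catalase | Also added: 25 nM SUMO1 FRET substrate | Compound: 10 µM single point, 0.5% DMSO | Measured by: FRET fluorescence in CFP and YFP emission channels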
FAS TE block: blocks the thioesterase domain of human fatty acid synthase; P49327; recombinant FAS-TE, OMFH fluorogenic substrate, fluorescence endpoint; inhibition, % at 15 µM; 0.67% of 360,000 active; AID 602261;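 active means compounds whose normalised, plate-corrected inhibition of enzyme fluorescence in the single-dose primary screen is 50% or more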
iPSC survival up: increases survival of single human iPS cells. hiPSC single-cell survival, ATPlite luminescence; 100% = ROCK inhibitor wells, 0% = DMSO. 0.044% of 360,000 active. survival enhancement, % at 20 µM; in the data active means survival enhancement above about 18%;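 further: cells exposed to compounds for 16 hours before the ATP read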
GRIN3A LBD mod: NR3A (human) ligand-binding domain modulation; NR3A LBD differential scanning fluorimetry, Tm shift; 0% = protein alone, 100% = glycine-bound protein; Tm shift relative to glycine control, % at 25 µM; 2.5% of 340,000 active; AID 1259313;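 active means melting temperature shift of at least 10% of the positive control shift, at one fixed dose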
Large screens that a line does not name were inactive.

O=C(Nc1ccc(Cl)c(Cl)c1)Nc1nc(-c2ccccc2)cs1	GRIN3A LBD mod 160
O=C(Cc1ccccc1)NC(=S)Nc1ccc(OC(F)F)cc1	none
COc1ccc(CC(=O)Nc2c3c(nn2C(C)(C)C)CS(=O)(=O)C3)cc1	GRIN3A LBD mod 14.1
O=[N+]([O-])c1ccc(-c2ccc(/C=N/O)o2)cc1	GRIN3A LBD mod 33
O=C(Nc1ccccn1)c1ccc(Br)c(S(=O)(=O)N2CCCCC2)c1	GRIN3A LBD mod 13
CCc1nnc(NC(=S)Nc2ccccc2)s1	none
O=C(CCCCn1c(=O)c2ccccc2n(Cc2ccc(Cl)cc2)c1=O)NCc1ccco1	GRIN3A LBD mod 14
COc1ccc(C2CC(=O)c3c(C)nc(N4CCN(c5ccccc5)CC4)nc3C2)cc1 (configuration not stated)	GRIN3A LBD mod 727
CCOc1ccc(CCNC(=O)c2cc3c(C)nccc3[nH]c2=O)cc1OCC	Cardio protect 72
CC(C)[C@@H]1Cc2[nH]n(C)c(=O)c2[C@H](c2ccc(Cl)cc2)O1	none (no result: Cardio protect, Arr AP2 block, GRIN3A LBD mod)
Cc1ccc(NC(=O)COC(=O)c2ccco2)cc1S(=O)(=O)N1CCCCC1	none (no result: Arr AP2 block, GRIN3A LBD mod)
CCOC(=O)C(CC)Sc1ccc2nnc(-c3cccnc3)n2n1 (configuration not stated)	none
CCC(CC)c1nn2c(N)c(/C=C3\C(C)=Nc4ccccc43)c(=O)nc2s1	GRIN3A LBD mod 13
COc1ccc(S(=O)(=O)NCCc2c[nH]c3ccc(Cl)cc23)cc1	GRIN3A LBD mod 35
CCCNC(=O)C1(C)CCN(C(=O)COc2ccc(Cl)cc2Cl)C1 (configuration not stated)	none (no result: Arr AP2 block, GRIN3A LBD mod)
Cc1cc(N2CCCC2)ccc1/C=C1/C(=O)N(C)C(=S)N1C	SENP1 FRET inh 66.1
O=C(NC(=S)NCc1ccccc1)C1CCCCC1	GRIN3A LBD mod 18.3
NS(=O)(=O)c1ccc(CCNC(=S)NC2CCCC2)cc1	none
CCCCn1c(N)c(N(CC(C)C)C(=O)CSc2nnc(-c3ccc(Cl)cc3)o2)c(=O)[nH]c1=O	GRIN3A LBD mod 10
COc1cccc(-c2cc3nc(NCc4ccc(C)cc4C)n(C)c(=O)c3s2)c1	none (no result: Arr AP2 block, GRIN3A LBD mod)
N#CC(c1ccccc1)C(CC(=O)c1ccccc1)c1ccccc1 (configuration not stated)	none (no result: Arr AP2 block, GRIN3A LBD mod)
C[C@@H]1CN([C@@H](C)CO)C(=O)c2cc(NS(=O)(=O)c3cccs3)ccc2O[C@H]1CN(C)Cc1ccc(C(F)(F)F)cc1	none
CCc1nc2ccc(C(=O)N3CCN(S(=O)(=O)CC)CC3)cn2c1N(C)Cc1cccs1	none (no result: Arr AP2 block, GRIN3A LBD mod)
COc1ccc(Nc2nc(=O)c3cc([N+](=O)[O-])ccc3s2)cc1	GRIN3A LBD mod 13
O=C(Nc1ccc(Oc2cccnc2)cc1)c1cccc([N+](=O)[O-])c1	FAS TE block 57
CCCN=C1N(CC)C[C@@H]2[C@@H]3C(=O)N(Cc4ccccc4)C(=O)[C@@H]3[C@](Cc3ccccc3)(C(=O)OC)N12	GRIN3A LBD mod 13
CC1(C(=O)Nc2cnc3ccccc3c2)CCN1Cc1ccc(OC(F)(F)F)cc1 (configuration not stated)	none (no result: Arr AP2 block, GRIN3A LBD mod)
N#Cc1c(-c2ccc(Cl)cc2)c(-c2ccc(Cl)cc2)nn(CCOC(=O)CCC(=O)O)c1=O	none
CCOC(=O)Cn1c(=NC(=O)c2nc3ccccc3s2)sc2cc(S(N)(=O)=O)ccc21	none
CC(C)(C)c1ccc(OCC(=O)N2CCN(C=O)CC2)cc1	GRIN3A LBD mod 18
CCOC(=O)c1nc(Nc2ccc(C(C)=O)cc2)c2ccccc2n1	Cardio protect 82
O=C(COC(=O)c1ccc([N+](=O)[O-])o1)Nc1cccc(S(=O)(=O)N2CCCCC2)c1	Cardio protect 53.4
Nc1nonc1-n1nnc(C(=O)N/N=C/c2ccco2)c1CSc1ccccc1	GRIN3A LBD mod 27
CCOC(=O)c1c(N)sc2c1CCC1C(=O)N(C3CCCCC3)C(=O)C21 (configuration not stated)	GRIN3A LBD mod 13
CN(C)CCCNC(=O)c1ccc(-c2cc3nc(NCc4cccnc4)n(C)c(=O)c3s2)cc1	none (no result: Arr AP2 block, GRIN3A LBD mod)
O=C(C[n+]1ccc(-c2nnc3n2CCC3)cc1)c1ccc(Cl)c(Cl)c1	GRIN3A LBD mod 13.1
CC(Sc1nc2ncc(Cl)cc2[nH]1)C(=O)Nc1ccccc1[N+](=O)[O-] (configuration not stated)	none (no result: Arr AP2 block, GRIN3A LBD mod)
CCOC(=O)c1cc(C)n(S(=O)(=O)c2ccc(C)cc2)c1C	GRIN3A LBD mod 13.7
C/C(=N\NC(=O)CSCc1ccccc1Cl)c1cc(O)ccc1O	Cardio protect 51
Cc1cccc(NC(=O)c2oc(=O)c3ccccc3c2-c2ccccc2)c1C	GRIN3A LBD mod 16
CSC1=NSC2=NC(=O)/C(=C/c3coc4ccc(O)cc4c3=O)C(=N)N12	GRIN3A LBD mod 15
Cc1ccc(-c2nc3ccccc3n2C(C(=O)NC(C)(C)C)C2CC2)cc1 (configuration not stated)	none (no result: Cardio protect, Arr AP2 block, FAS TE block, iPSC survival up, GRIN3A LBD mod)
O=C(Nc1ccccc1)Nc1ccccc1NS(=O)(=O)c1cccs1	GRIN3A LBD mod 22
Brc1cc2c(cc1/C=N/Nc1nc(N3CCCC3)nc(N3CCOCC3)n1)OCO2	Cardio protect 63
Cc1ccc([N+](=O)[O-])cc1NC(=O)c1c(-c2ccccc2)noc1C	GRIN3A LBD mod 13
CC(C)Cn1c(O)c(/C=C2\C=NN=C2c2ccccc2)sc1=S	GRIN3A LBD mod 29.9
CCN(C(=O)COC(=O)COc1ccc2c(c1)CCC2)c1c(N)n(Cc2ccccc2)c(=O)[nH]c1=O	none
C=CCn1c(SCC(=O)Nc2cc(C)on2)nc2sc3c(c2c1=O)CCCC3	none
COc1ccc(Nc2ccc([N+](=O)[O-])cn2)cc1	none
COc1ccc(/C=C2\SC(N3CCCCC3)=NC2=O)cc1OC	none
O=c1[nH]c(SCc2n[nH]c(=S)n2-c2ccccc2)nc2ccccc12	none
COc1cc(/C=C2\SC(N3CCC(C)CC3)=NC2=O)ccc1O	SENP1 FRET inh 63
CCOC(=O)c1cccc(Nc2nc(-c3cccnc3)nc3ccccc23)c1	Cardio protect 55
CCCN=C1N(C)C[C@@H]2[C@@H]3C(=O)N(Cc4ccccc4)C(=O)[C@@H]3[C@](Cc3ccccc3)(C(=O)OC)N12	none
CSc1cccc(NC(=S)NN(C)C)c1	none
Cc1ccc(NC(=O)Cc2noc3ccccc23)cc1	none
O=C(Nc1nc2ccccc2s1)c1ccc(F)cc1	none
COc1ccc(-c2ncccc2OC(=O)C23CC4CC(CC(C4)C2)C3)cc1	GRIN3A LBD mod 16
O=C(Nc1ccc(Oc2cccnc2)cc1)c1ccc([N+](=O)[O-])cc1	none
Cn1nc(C(C)(C)C)cc1C(=O)N1CCCCC1c1cc(C(=O)NCc2ccc(F)cc2)no1 (configuration not stated)	none (no result: Arr AP2 block, GRIN3A LBD mod)
Cc1cccc(C)c1NC(=O)C1(C)CN(S(C)(=O)=O)CC(=O)N1C1CC1 (configuration not stated)	none (no result: Cardio protect, Arr AP2 block, FAS TE block, iPSC survival up, GRIN3A LBD mod)
CCCCn1c(N)c(N(CCOC)C(=O)c2oc3c(Cl)cccc3c2C)c(=O)[nH]c1=O	none (no result: Arr AP2 block, GRIN3A LBD mod)

Source: PubChem
